Screening data as filed in PubChem BioAssay.
Rows were chosen to be rich in hits. Some 1.4% of all compounds tested hit in one or more screens of this group.
m-calpain inh – inhibitors of pig calpain II, primary screen, biochemical, fluorogenic peptide substrate, 1536-well | purified calpain II, 30 min | inhibition, % at 16 µM | 220,000 tested, 0.37% active;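 active = inhibition above about 50%, limit read from the data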
Furin inhibitor – human furin inhibitors, primary screen, biochemical, fluorescence intensity; AID 463115, 2010; purified furin, fluorogenic substrate cleavage; 220,000 tested, 0.061% active; inhibition, % at 20 µM or 30 µM; P09958; in the data active = inhibition above about 25%
FXIIa inh – human FXIIa protease inhibitors, primary screen, biochemical, 1536-well | Coagulation factor XII (Homo sapiens), P00748 | purified FXIIa, Boc-QGR-AMC fluorogenic substrate, 2 h | inhibition, % at 5 µM | 220,000 tested, 0.3% active; in the data active = inhibition above about 40%;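 also: 0% = enzyme with no compound and 100% = blank without enzyme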
KLK5 inh – human KLK5 protease inhibitors, primary screen, biochemical, 1536-well; Kallikrein-5 (Homo sapiens), Q9Y337; recombinant hK5, fluorogenic AMC substrate cleavage; inhibition, % at 5 µM; 210,000 tested, 0.59% active; AID 873, 2007;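 active = inhibition of 40% or more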;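 also: 0% = enzyme controls without compound and 100% = no-enzyme blanks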
Thrombin inh – human alpha-thrombin inhibitors, primary screen, counter-screen for coagulation protease inhibitor project, biochemical, 1536-well, fluorogenic AMC substrate; Prothrombin (Homo sapiens), P00734; Boc-VPR-AMC fluorogenic substrate cleavage; inhibition, % at 5 µM; 220,000 tested, 0.26% active;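 active = inhibition at or above 40%; inactive = inhibition below 40%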;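 also: 0% = enzyme with no compound and 100% = wells without enzyme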
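System – human alpha-thrombin protein · Reagent – Boc-VPR-AMC substrate, 15 µM final · Compound – 5 µM single dose in 0.2% DMSO · Schedule – reaction at room temperature · Technique – AMC fluorescence at 355 nm excitation and 460 nm emission · Read-out basis – % inhibition relative to enzyme controls and enzyme-free blanks · Control set – no-compound enzyme wells and no-enzyme blanks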
FXIa inh – human FXIa protease inhibitors, primary screen, biochemical, 1536-well | Coagulation factor XI (Homo sapiens), P03951 | purified FXIa, Boc-Glu-Ala-Arg-AMC fluorogenic substrate | inhibition, % at 5 µM | 220,000 tested, 0.14% active | AID 798, 2007;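 active = inhibition of at least 40%; inactive = inhibition below 40%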;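 also: fluorescence of freed AMC excited at 355 nm; 0% = enzyme without compound and 100% = no enzyme blank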
* hit, by the source's call; i = inactive; nt = no result shown.

SMILES	m-calpain inh	Furin inhibitor	FXIIa inh	KLK5 inh	Thrombin inh	FXIa inh
O=C(NCCNC(=O)c1cc(OCC(F)(F)F)ccc1OCC(F)(F)F)Nc1ccc(Cl)cc1	-3	-2	19	-11	6	2
O=C(c1ccco1)n1nc(-c2ccccc2)nc1NCc1ccco1	-32	-17	-4	13	15	2
O=C(CCc1ccc(O)cc1)N/N=C/c1coc2ccccc2c1=O	1	-15	8	0	58*	2
O=C(CCS(=O)(=O)c1cccc2nsnc12)NC1CCCCCC1	17	-24	8	41*	14	11
CC(C)(C)NC(=O)CSc1nc2ccc(Nc3nc(N4CCOCC4)nc(N4CCOCC4)n3)cc2s1	-88	-23	-5	-21	0	10
Cc1ccc2c(CN3CCN(Cc4ccc5c(c4)OCO5)CC3)cc(=O)oc2c1C	25	-29	37	-5	1	46*
O=C(COc1ccc(F)cc1)NN1C(=O)CSC1=S	52*	-22	10	-8	-6	-2
Cc1ccc(NC(=O)/C(=C\c2ccc([N+](=O)[O-])cc2)NC(=O)c2ccccc2)cc1	16	-10	15	-5	4	6
CCCOC(=O)Cn1c(=O)c2cc3c(=O)n(CC(=O)OCCC)c(=O)c3cc2c1=O	-7	-19	7	-24	2	4
COC(=O)c1cccc(NS(=O)(=O)c2ccc(OC)c(OC)c2)c1C	29	-5	50*	10	2	0
CCC(=O)Nc1ccc(Cl)c(NC(=S)NC(=O)c2cc3ccccc3o2)c1	51*	0	8	-18	1	2
O=C(C1CC1)N1CCc2cc(Br)cc(S(=O)(=O)NC3CCCCC3)c21	53*	-17	16	-4	2	3
O=C(Cn1cc(C(=O)c2ccco2)c2ccccc21)Nc1ccccc1	61*	-12	14	-7	-3	-3
CCc1ccc(C(=O)OCC(=O)c2c(N)n(CC(C)C)c(=O)n(C)c2=O)cc1	82*	-5	2	-3	-12	-7
CCC(C)NC(=O)CSc1ncnc2sccc12 (centres undefined)	19	-11	40*	18	26	31
CCOCCCNC(=O)CSCc1nc(-c2ccc(SC)cc2)oc1C	1	3	14	6	15	9
COc1ccc(Nc2nc(N)c([N+](=O)[O-])c(NCc3ccccc3)n2)cc1	25	1	12	3	1	4
Cc1ccc(C(=O)OCC(=O)NC(=O)c2cccn2C)cc1	-22	-17	18	-3	6	2
CCCS(=O)(=O)N1CCCC(C(=O)NCC(OC)OC)C1 (centres undefined)	15	-24	nt	-8	-8	-7
O=C(O)c1ccc(NCc2nc3ccccc3n2Cc2ccccc2)cc1	12	-8	101*	27	18	24
C=CCn1c(SCc2ccc(OC)cc2)nnc1-c1cccnc1	5	-17	8	50*	22	3
Cc1ccc(NC(=O)CN2C(=O)S/C(=C\C(=O)Nc3ccc(Cl)cc3)C2=O)cc1	17	-3	4	45*	10	4
CC(C)C(=O)Nc1nc2c(c(=O)[nH]1)CCCC2	-24	-11	9	-3	-1	4
N#Cc1ccc(CSc2nnc(-c3cccnc3)o2)cc1	-18	-9	7	4	-2	-4
CCCCn1c(-c2c(Cl)c(C)nn2C)n[nH]c1=S	21	-16	2	-14	-5	-7
SMILES	m-calpain inh	Furin inhibitor	FXIIa inh	KLK5 inh	Thrombin inh	FXIa inh
CCn1c(NCc2ccc3c(c2)OCO3)nc2ccccc21	13	-6	11	53*	21	3
CCCSc1nnc(Nc2ccccc2C)s1	-12	-19	19	-11	-2	2
CCCc1cc(=O)n2[nH]cnc2n1	-16	-13	22	-4	-1	18
Cc1ccccc1NC(=S)NCC1CCC(CNC(=S)Nc2ccccc2C)CC1 (centres undefined)	9	7	3	-2	-3	2
CC(C)n1c(C(F)(F)F)nc2cc(C(=O)N3CCC(O)CC3)ccc21	-12	-22	7	6	3	4
CCC1=C2CC[C@H]3C(=O)N(c4ccccc4)C(=O)[C@H]3[C@H]2[C@@]2(C)C(=NCc3ccccc3)OC(=O)N2C1=O	-13	-28	11	0	-9	7
CC(C)c1ccc(NC(=O)c2ccc(Br)o2)cc1	27	-15	50*	30	25	22
O=C1C=C(O)c2c(O)cccc2C1=O	5	-15	18	11	55*	11
COc1ccc(CNc2ccc([N+](=O)[O-])cc2C)cc1	82*	-3	6	3	-2	-1
Cc1ccc(C)c(N2CCN(C(=O)C3CCCCN3S(=O)(=O)c3ccc(F)cc3)CC2)c1 (centres undefined)	57*	-25	3	-7	-7	0
O=C(N=Nc1c(O)[nH]c2ccc(Cl)cc12)c1cc(-c2cccs2)nc2ccccc12	89*	4	6	-13	-5	6
COc1ccc(NC(=O)CN2CCN(c3nc(-c4ccc(F)cc4)cs3)CC2)c(OC)c1	56*	-8	12	7	-2	3
CCOC(=O)C1=C(C)NC(=S)N(C(C)=O)C1c1ccc(OC)c(OC)c1 (centres undefined)	13	12	48*	48*	21	17
O=C(C1CCN(S(=O)(=O)c2ccc(F)cc2)CC1)N1CC=C(c2ccccc2)CC1	-155	-17	3	-26	1	0
CCc1cc2c(=O)c(Oc3ccccc3F)c(C)oc2c(CN(C)C)c1O	i	-23	-29	-14	-12	-15
O=C(CN1C(=O)CS/C1=C\c1nc(-c2ccc(Cl)cc2)cs1)Nc1cccnc1Cl	-10	-7	-3	-7	-11	-4
Cc1ccc(CNC(=O)C2COc3ccccc3O2)cc1 (centres undefined)	-11	5	10	2	-4	-3
